Test results: ChEMBL document CHEMBL5696442, “Discovery of type II inhibitors of TGFβ-activated kinase 1 (TAK1) and mitogen-activated protein kinase kinase kinase kinase 2 (MAP4K2)” (J Med Chem, 2015)

Assays:
MEF = experiment: Inhibition of TGF-beta induced p38 MAPK phosphorylation level in wild type mouse MEF cells incubated for 1 hr followed by TGF-beta stimulation by Western blot analysis; type: functional, cell-based; conditions: dose <= 500.0 nM
[1] = target: T1, Dual specificity mitogen-activated protein kinase kinase 5 (Homo sapiens) (UniProt Q13163); experiment: Inhibition of MAP2K5 Lys2 labeling site in human A-375 cells at 0.05 uM by KiNativ Profiling analysis relative to control; type: cell-based
T1 sequence (whole entry): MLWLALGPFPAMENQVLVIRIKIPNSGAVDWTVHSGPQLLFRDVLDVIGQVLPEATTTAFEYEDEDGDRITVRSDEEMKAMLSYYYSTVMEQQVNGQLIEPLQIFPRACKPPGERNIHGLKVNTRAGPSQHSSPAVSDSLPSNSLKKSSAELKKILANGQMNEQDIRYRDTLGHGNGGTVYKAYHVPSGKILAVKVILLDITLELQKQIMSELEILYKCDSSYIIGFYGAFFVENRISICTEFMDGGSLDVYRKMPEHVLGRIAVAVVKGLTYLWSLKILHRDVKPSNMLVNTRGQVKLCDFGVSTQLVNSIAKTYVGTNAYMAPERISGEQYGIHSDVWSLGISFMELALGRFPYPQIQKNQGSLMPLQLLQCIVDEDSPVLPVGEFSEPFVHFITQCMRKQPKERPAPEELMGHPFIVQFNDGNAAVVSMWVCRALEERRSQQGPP

[2] = target: T2, Aurora kinase A (Homo sapiens) (UniProt O14965); experiment: Inhibition of AurA Lys2 labeling site in human A-375 cells at 0.5 uM by KiNativ Profiling analysis relative to control; type: cell-based
T2 sequence (whole entry): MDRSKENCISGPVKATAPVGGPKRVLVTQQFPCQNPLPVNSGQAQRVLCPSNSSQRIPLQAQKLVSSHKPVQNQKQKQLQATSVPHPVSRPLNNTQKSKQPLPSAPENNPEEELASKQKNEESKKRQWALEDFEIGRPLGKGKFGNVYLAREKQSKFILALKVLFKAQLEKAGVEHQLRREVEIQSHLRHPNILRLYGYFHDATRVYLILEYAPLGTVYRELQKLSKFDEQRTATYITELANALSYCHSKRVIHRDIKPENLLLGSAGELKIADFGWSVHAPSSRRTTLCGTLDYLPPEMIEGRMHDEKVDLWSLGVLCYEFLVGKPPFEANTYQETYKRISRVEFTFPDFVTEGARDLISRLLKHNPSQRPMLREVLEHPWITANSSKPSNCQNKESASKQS
Outline: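 Intact A375 melanoma cells were treated with compound at 5 or 0.5 μM, then lysed. Lysate kinases were labeled with a lysine-reactive ATP or ADP-biotin probe (KiNativ). Inhibition is read as protection of each kinase labeling site from probe labeling.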

[3] = target: T3, Serine/threonine-protein kinase 3 (Homo sapiens) (UniProt Q13188); experiment: Inhibition of MST2 Lys1 labeling site in human A-375 cells at 5 uM by KiNativ Profiling analysis relative to control; type: cell-based
T3 sequence (whole entry): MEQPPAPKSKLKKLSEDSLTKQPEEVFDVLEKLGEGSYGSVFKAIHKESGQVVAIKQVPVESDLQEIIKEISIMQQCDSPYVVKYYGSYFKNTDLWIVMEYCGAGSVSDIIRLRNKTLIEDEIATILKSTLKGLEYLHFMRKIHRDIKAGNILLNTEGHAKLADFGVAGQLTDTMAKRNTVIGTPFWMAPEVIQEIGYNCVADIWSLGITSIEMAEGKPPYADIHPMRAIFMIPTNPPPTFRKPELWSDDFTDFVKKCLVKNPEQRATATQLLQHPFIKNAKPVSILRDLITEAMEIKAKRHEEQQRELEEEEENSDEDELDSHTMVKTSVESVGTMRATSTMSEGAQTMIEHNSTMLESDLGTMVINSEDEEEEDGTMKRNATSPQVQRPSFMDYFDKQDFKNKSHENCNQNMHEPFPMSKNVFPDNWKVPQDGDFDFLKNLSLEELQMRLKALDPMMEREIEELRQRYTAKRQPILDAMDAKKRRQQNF

[4] = target: Ribosomal protein S6 kinase alpha-1 (Homo sapiens) (UniProt Q15418); experiment: Inhibition of RSK1 domain1 Lys1 labeling site in human A-375 cells at 0.05 uM by KiNativ Profiling analysis relative to control; type: cell-based
[5] = target: Tyrosine-protein kinase Fer (Homo sapiens, UniProt P16591); experiment: Inhibition of FER Lys1 labeling site harbouring DKTSVAVKTCKEDLPQELK in human A-375 cells at 5 uM by KiNativ Profiling analysis relative to control; type: cell-based
[6] = target: T4, Serine/threonine-protein kinase NLK (Homo sapiens) (UniProt Q9UBE8); experiment: Inhibition of NLK Lys2 labeling site in human A-375 cells at 0.5 uM by KiNativ Profiling analysis relative to control; type: cell-based
T4 sequence (whole entry): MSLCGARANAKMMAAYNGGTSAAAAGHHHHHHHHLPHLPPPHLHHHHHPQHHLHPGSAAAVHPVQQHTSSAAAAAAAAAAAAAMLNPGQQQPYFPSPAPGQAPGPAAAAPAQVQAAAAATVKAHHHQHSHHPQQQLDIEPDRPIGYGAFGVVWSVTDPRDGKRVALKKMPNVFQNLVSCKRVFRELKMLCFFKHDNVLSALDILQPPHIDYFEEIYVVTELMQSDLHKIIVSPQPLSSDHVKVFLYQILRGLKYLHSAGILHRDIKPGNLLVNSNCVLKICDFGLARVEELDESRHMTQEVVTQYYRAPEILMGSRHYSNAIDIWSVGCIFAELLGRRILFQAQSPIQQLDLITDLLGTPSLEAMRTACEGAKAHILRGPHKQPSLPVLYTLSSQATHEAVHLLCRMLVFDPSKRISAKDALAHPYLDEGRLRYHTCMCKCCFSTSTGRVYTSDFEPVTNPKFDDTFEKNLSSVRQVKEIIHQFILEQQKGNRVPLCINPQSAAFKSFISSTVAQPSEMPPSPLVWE

Chain of Tyrosine-protein kinase Fer (P16591 whole entry, looked up): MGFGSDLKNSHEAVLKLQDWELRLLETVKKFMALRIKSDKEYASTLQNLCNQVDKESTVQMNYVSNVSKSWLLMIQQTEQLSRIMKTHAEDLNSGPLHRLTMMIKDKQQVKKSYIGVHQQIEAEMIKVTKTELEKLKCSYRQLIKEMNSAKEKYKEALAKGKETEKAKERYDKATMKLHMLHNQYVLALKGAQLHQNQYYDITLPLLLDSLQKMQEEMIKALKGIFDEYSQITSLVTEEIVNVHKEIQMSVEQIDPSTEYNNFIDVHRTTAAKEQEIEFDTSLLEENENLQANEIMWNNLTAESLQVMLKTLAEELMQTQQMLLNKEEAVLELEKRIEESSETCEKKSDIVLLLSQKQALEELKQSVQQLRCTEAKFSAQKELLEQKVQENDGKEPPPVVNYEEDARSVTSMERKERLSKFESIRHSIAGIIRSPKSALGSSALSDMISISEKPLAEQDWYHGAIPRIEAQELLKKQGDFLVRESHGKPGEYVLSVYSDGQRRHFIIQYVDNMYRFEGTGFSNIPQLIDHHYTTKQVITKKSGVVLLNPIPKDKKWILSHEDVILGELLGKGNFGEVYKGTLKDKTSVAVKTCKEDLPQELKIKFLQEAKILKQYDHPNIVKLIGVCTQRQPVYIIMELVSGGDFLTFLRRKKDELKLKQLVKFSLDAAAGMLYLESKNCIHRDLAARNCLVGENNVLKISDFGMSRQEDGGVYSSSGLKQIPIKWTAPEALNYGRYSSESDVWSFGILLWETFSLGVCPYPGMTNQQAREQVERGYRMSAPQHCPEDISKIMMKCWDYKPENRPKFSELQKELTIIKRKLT
Chain of Ribosomal protein S6 kinase alpha-1 (Homo sapiens) (Q15418 whole entry, the tested form may be a part): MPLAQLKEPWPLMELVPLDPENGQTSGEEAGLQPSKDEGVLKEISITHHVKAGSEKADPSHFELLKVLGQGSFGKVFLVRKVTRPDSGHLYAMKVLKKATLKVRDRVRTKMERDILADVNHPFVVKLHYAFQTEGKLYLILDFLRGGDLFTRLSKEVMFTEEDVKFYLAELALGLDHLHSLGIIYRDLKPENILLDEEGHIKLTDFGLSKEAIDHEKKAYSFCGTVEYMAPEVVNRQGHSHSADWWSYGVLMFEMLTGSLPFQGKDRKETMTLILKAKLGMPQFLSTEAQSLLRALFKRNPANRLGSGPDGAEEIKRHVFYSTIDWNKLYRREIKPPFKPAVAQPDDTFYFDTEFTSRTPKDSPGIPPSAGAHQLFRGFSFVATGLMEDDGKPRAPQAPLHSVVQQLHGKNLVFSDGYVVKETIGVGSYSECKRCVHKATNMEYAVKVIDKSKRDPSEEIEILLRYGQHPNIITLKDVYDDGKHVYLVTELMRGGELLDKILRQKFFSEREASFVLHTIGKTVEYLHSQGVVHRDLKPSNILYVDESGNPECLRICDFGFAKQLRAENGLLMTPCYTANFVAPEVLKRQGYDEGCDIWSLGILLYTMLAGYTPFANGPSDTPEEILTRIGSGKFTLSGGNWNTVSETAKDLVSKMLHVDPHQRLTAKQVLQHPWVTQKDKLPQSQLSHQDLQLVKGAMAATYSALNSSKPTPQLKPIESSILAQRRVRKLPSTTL

Row | SMILES | inhibition (MEF) | inhibition [1] [%] | inhibition [2] [%] | inhibition [3] [%] | inhibition [4] [%] | inhibition [5] [%] | inhibition [6] [%]
1 | CNc1cc(Oc2cc(C(=O)Nc3cc(N4CCN(C)CC4)cc(C(F)(F)F)c3)ccc2C)ncn1 | Dose-Dependent Effect |  |  |  |  |  | 
2 | CCN1CCN(Cc2ccc(NC(=O)c3ccc(C)c(Oc4ccnc5[nH]ccc45)c3)cc2C(F)(F)F)CC1 |  | 19.1 | 12 | 13.7 | -1.6 | 98.1 | 3.1
3 | CNc1cc(Oc2cc(C(=O)Nc3cc(-n4cnc(C)c4)cc(C(F)(F)F)c3)ccc2C)ncn1 | Dose-Dependent Effect |  |  |  |  |  | 
4 | CCN1CCN(Cc2ccc(NC(=O)c3ccc(C)c(/C=C/c4cnc5[nH]ccc5c4OC)c3)cc2C(F)(F)F)CC1 |  | -5.6 | 0.7 | 25 | -0.5 | 80.3 | 27.3
